In PMC5672994 (Molecular Imaging, 2017):

Tests used:
Lipophilicity = assay type: physicochemical; details: shake-flask
PSMA(+) LNCaP tumors = assay: Small-animal PET imaging in mice bearing subcutaneous LNCaP tumors; assay type: in vivo; details: for absolute tumor uptake, fold lower in comparison to ^68Ga-1 / specificity of tumor accumulation: PET; for specificity of tumor accumulation: PSMA(+) LNCaP tumors, blocking with PMPA 20 nmol/mouse; for peak (maximum) kidney uptake / time of peak kidney uptake postadministration: dynamic PET kidney TAC; for peak tumor uptake: subcutaneous LNCaP tumor, iv
Procedure, shortened: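 Athymic Balb/c nude mice carried LNCaP xenografts (5.0 million cells sc, right shoulder, in Matrigel 1:1), imaged at ~200-300 mg. Dosing was by iv tail vein in PBS pH7.4: static 15.4-18.7 MBq (~0.56-0.68 nmol), dynamic ~28 MBq. Mice were under isoflurane. Dynamic scans ran 3500 s; static scans at 0.5, 1, 2 and 3 h. Decay-corrected VOI %ID/g was taken. Blocking used coinjected PMPA 20 nmol/mouse (n = 3).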

Metabolism in vivo = details: mice, 15 minutes after injection, HPLC
Procedure, shortened: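 Mice (n = 2/group) received 7.3-11.1 MBq (0.3-0.4 nmol) of ⁶⁸Ga-radiotracer in PBS by tail-vein injection and were killed at 15 min. Heparinized blood was spun at 1700 g for 5 min. Plasma was ultrafiltered (30 kDa cutoff, 9660 g, 10 min). Filtrate and protein fractions were gamma-counted, and filtrate aliquots were analysed by RP-HPLC for metabolites.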

[1] = Stability of formulated radiotracer in saline or PBS; assay type: physicochemical; details: incubation in saline or PBS at 37°C for over 4 hours

Row | Compound | LogD (n-octanol: PBS pH7.4) (Lipophilicity) | absolute tumor uptake, fold lower in comparison to ^68Ga-1 (PSMA(+) LNCaP tumors; LNCaP tumor) | specificity of tumor accumulation (PSMA(+) LNCaP tumors) | peak (maximum) kidney uptake (PSMA(+) LNCaP tumors) | time of peak kidney uptake postadministration (PSMA(+) LNCaP tumors) | tumor-associated radioactivity after 3500 seconds (PSMA(+) LNCaP tumors; dynamic PET, LNCaP tumor) | peak tumor uptake (PSMA(+) LNCaP tumors; dynamic PET) | tumor-associated activity retained for up to 3 hours (PSMA(+) LNCaP tumors; static PET, LNCaP tumor) | radiotracer intact in soluble fraction of the blood pool (Metabolism in vivo) | stability with respect to changes in RCP [1] | time of peak tumor uptake postadministration (PSMA(+) LNCaP tumors; dynamic PET, LNCaP tumor) | absolute tumor uptake after 3 hours postadministration (PSMA(+) LNCaP tumors; static PET, LNCaP tumor)
1 | ^68Ga-DFO-pNCS-Bn-PSMA [^68Ga-7] | −2.60 ± 0.02 | ~2.5 fold | specific accumulation | ~50 %ID/g | ~1400 s | 2.90 ± 0.46 %ID/g | 3.5-4.0 %ID/g | 2.5-3.5 %ID/g | 100% | stable | – | –
2 | ^68Ga-DFO-Nsucc-PSMA [^68Ga-4] | −3.24 ± 0.05 | ~10 fold | specific accumulation | – | – | – | 3-4 %ID/g | – | 100% | stable | 5 to 10 min | 0.8-1.2 %ID/g
3 | O=C([O-])CN(CCN(CC(=O)[O-])Cc1cc(CCC(=O)NCCCCCC(=O)NCCCC[C@H](NC(=O)N[C@@H](CCC(=O)O)C(=O)O)C(=O)O)ccc1[O-])Cc1cc(CCC(=O)O)ccc1[O-].[68Ga+3].[OH3+] [^68Ga-1, ^68Ga-HBED-CC-PSMA, reference compound] | −4.06 ± 0.10 | – | – | around 30 %ID/g | ~500 s | > 8.0 %ID/g | – | – | – | – | – | –
